Some results are limits rather than exact numbers.

Results on four molecules are retold here after ChEMBL document CHEMBL1143049, “Preparation, biological activity and endogenous occurrence of N6-benzyladenosines” (Bioorg Med Chem, 2007).

In assay [1] the test system is Amaranthus. The assay is described as follows: Cytokinin activity in Amaranthus cotyledons assessed as dark induction of betacyanin synthesis at 0.1 mmol/L relative to 6-Benzylaminopurine. Type of assay: functional. The procedure, abridged: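 Dark induction of betacyanin in excised Amaranthus cotyledons. DMSO stock brought to 10^-3 M in water, diluted into assay medium (DMSO ≤0.2%). Tested over 10^-4 to 10^-8 M, five replicates per concentration, assay repeated at least three times. Response at the optimal concentration expressed relative to BAP at its optimum (set to 100).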

The test system of assay [2] is B16. The assay is described as follows: Antitumor activity against mouse B16 cells after 72 hrs by Calcein AM assay. The assay is classed as functional, cell-based. The following applies: B16, 72 h. An outline of the steps: (§1)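 Cells grown in DMEM at 37 °C under 5% CO2. Compounds added after 12 h preincubation in 96-well plates, final 0.5-170 μM, with 0.6% final DMSO, then 72 h exposure. Viable cells stained with Calcein AM for 1 h and read at 485/538 nm. IC50 (concentration lethal to 50% of cells) taken from dose-response curves. Run in quadruplicate.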

Assay [3] relates to HOS. The assay is described as follows: Antitumor activity against human HOS cells after 72 hrs by Calcein AM assay. Type of assay: functional, cell-based. The procedure, abridged:
as §1

Assay [4] has as its system HL-60. The assay is described as follows: Antitumor activity against human HL60 cells after 72 hrs by Calcein AM assay. The following applies: HL-60, 72 h. The assay is classed as functional, cell-based. The procedure, abridged:
as §1

Assay [5] relates to Nicotiana tabacum. The assay is described as follows: Cytokinin activity in tobacco assessed as stimulation of callus growth at 0.1 mmol/L relative to 6-Benzylaminopurine. The assay is classed as functional. The procedure, abridged:
(§2)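 Stimulation of tobacco callus growth. Compounds dissolved in DMSO, brought to 10^-3 M in water and diluted into medium (DMSO ≤0.2%). Range 10^-4 to 10^-8 M, five replicates per concentration, at least three independent repeats. Activity at the optimal concentration given relative to BAP's optimal response, taken as 100.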

For assay [6], the system named is Triticum aestivum. The assay is described as follows: Cytokinin activity in wheat assessed as retention of chlorophyll in excised wheat leaves at 0.1 mmol/L relative to 6-Benzylaminopurine by senescence assay. The assay is classed as functional. An outline of the steps:
(§3)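 Senescence assay measuring chlorophyll retention in excised wheat leaves. DMSO stocks brought to 10^-3 M with water, then diluted in assay medium to a final DMSO of at most 0.2%. Concentrations 10^-4 to 10^-8 M, quintuplicate, repeated at least three times. Response at the optimal concentration normalised to BAP optimum = 100.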

For assay [7], the system named is G-361. The assay is described as follows: Antitumor activity against human G361 cells after 72 hrs by Calcein AM assay. The following applies: G-361, 72 h. Type of assay: functional, cell-based. An outline of the steps: as §1
For assay [8], the system named is CCRF-CEM. The assay is described as follows: Antitumor activity against human CEM cells after 72 hrs by Calcein AM assay. The assay is classed as functional, cell-based. An outline of the steps:
as §1

Assay [9] deals with K562. The assay is described as follows: Antitumor activity against human K562 cells after 72 hrs by Calcein AM assay. The assay is classed as functional, cell-based. The following applies: K562, 72 h. The procedure, abridged: as §1
Assay [10] is described as follows: Antitumor activity against human MCF cells after 72 hrs by Calcein AM assay. Type of assay: functional, cell-based. An outline of the steps:
as §1

The subject of assay [11] is Triticum aestivum. The assay is described as follows: Cytokinin activity in wheat assessed as retention of chlorophyll in excised wheat leaves at 0.01 mmol/L relative to 6-Benzylaminopurine by senescence assay. Type of assay: functional. An outline of the steps:
as §3

In assay [12] the test system is Nicotiana tabacum. The assay is described as follows: Cytokinin activity in tobacco assessed as stimulation of callus growth at 0.01 mmol/L relative to 6-Benzylaminopurine. Type of assay: functional. An outline of the steps: as §2
Assay [13] in a line: Cytotoxicity against mouse NIH 3T3 cells after 72 hrs by Calcein AM assay. Type of assay: cell-based. The following applies: NIH3T3, 72 h. The procedure, abridged:
as §1

Assay [14] deals with Triticum aestivum. The assay is described as follows: Cytokinin activity in wheat assessed as retention of chlorophyll in excised wheat leaves at 0.1 umol/L relative to 6-Benzylaminopurine by senescence assay. Type of assay: functional. The procedure, abridged:
as §3

In assay [15] the test system is Nicotiana tabacum. The assay is described as follows: Cytokinin activity in tobacco assessed as stimulation of callus growth at 1 umol/L relative to 6-Benzylaminopurine. Type of assay: functional. The procedure, abridged: as §2

In general, IC50 refers to the midpoint of a concentration-inhibition curve. With `Cc1ccc(O)c(CNc2ncnc3c2ncn3[C@@H]2O[C@H](CO)[C@@H](O)[C@H]2O)c1`, the results for the Activity in assay [1], in assay [5] and in [6] were 58%, 7% and 164%, respectively. The IC50 in assay [2] was more than 167 µM; in [3], more than 167 µM; in assay [4], 15 µM; in assay [7] it was more than 167 µM; in assay [8], 1.9 µM; in assay [9], 16.5 µM. Besides, the IC50 in assay [10] was more than 167 µM.

`OC[C@H]1O[C@@H](n2cnc3c(NCc4ccccc4Br)ncnc32)[C@H](O)[C@@H]1O`: the results for the Activity in [11], in assay [12] and in assay [1] were 86%, 100% and 147%, respectively. Also, the IC50 in assay [13] is more than 167 µM; in [2], more than 167 µM; in [3], more than 167 µM; in assay [4], 6.6 µM; in assay [7] it was more than 167 µM; in assay [8], 12.3 µM. Also, the IC50 in [9] is 10 µM; in assay [10], more than 167 µM.

In the case of `OC[C@H]1O[C@@H](n2cnc3c(NCc4ccc(Cl)cc4Cl)ncnc32)[C@H](O)[C@@H]1O`, the Activity in assay [11] is listed as 5%; in [12], 70%; in assay [1] it was 3%. Besides, the IC50 in assay [2] is more than 167 µM; in assay [3] it was more than 167 µM; in assay [4], 96.3 µM; in assay [7], 128 µM; in assay [8] it was 86.7 µM; in assay [9], 106 µM. Besides, in [10], the IC50 is 127 µM.

Regarding `OC[C@H]1O[C@@H](n2cnc3c(NCc4ccc(O)c(O)c4)ncnc32)[C@H](O)[C@@H]1O`, the values for the Activity in [1], in assay [14] and in assay [15] were 8%, 17% and 4%, respectively.
